# Read-outs that look alike come from different tables or passages of the source.
# Key:
# CYP3A = settings: cited from earlier work
# [1] = test system: breast cancer resistance protein; settings: cited from earlier work
# [2] = Population PK model of venetoclax in healthy subjects; format: in vivo, healthy female subjects
# Procedure, shortened: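 Pooled data from 203 healthy women (21–65 y, BMI 18.6–30.1 kg/m2) given oral doses of 10–400 mg, 1–4 times with ≥7-day washout, after a 10-h fast or within 30 min of a low/moderate/high-fat breakfast. Serial plasma sampling up to 96 h; assayed by liquid–liquid extraction LC-MS/MS. Two-compartment nonlinear mixed-effects model with lagged first-order absorption, exponential IIV on CL/F, Vc/F and F, and combined residual error. Covariates kept by backward elimination (P < 0.01); low-fat meal as reference.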
# B‐lymphocytes = format: in vivo, healthy female subjects; settings: for time for B‐lymphocytes to recover to 90% of baseline levels: average
# Procedure, shortened: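 B-lymphocytes counted at baseline and after dosing. Individual post hoc PK estimates were fixed, then a Friberg-type semimechanistic model was fitted with a linear drug effect. It has a proliferation compartment, sequential transit compartments, a circulating pool, and feedback (baseline/current count, exponent γ). Baseline was the median predose count, with IIV. Log-transformed counts were fitted with additive residual error and checked by goodness-of-fit plots. Simulations covered single doses.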
# [3] = 4‐week dog studies, male; no reference given; cited from earlier work
# [4] = cited from earlier work
# P‐glycoprotein = settings: cited from earlier work
# B cells = settings: patients with rheumatoid arthritis; cited from earlier work
# [5] = covariate effect on bio-availability relative to low-fat meal
# [6] = model simulation, 200 mg single dose
molecule,measurement,setting,value
"CC1(C)CCC(CN2CCN(c3ccc(C(=O)NS(=O)(=O)c4ccc(NCC5CCOCC5)c([N+](=O)[O-])c4)c(Oc4cnc5[nH]ccc5c4)c3)CC2)=C(c2ccc(Cl)cc2)C1 [venetoclax, Venetoclax]",metabolizing enzyme,CYP3A,mainly metabolized by CYP3A
same,breast cancer resistance protein transporter substrate,[1],substrate
same,Fasting on F1,[2]; [5],0.29
same,Moderate/high‐fat on F1,[2]; [5],1.47
same,Chinese on F1,"[2]; covariate effect on bio-availability, Chinese ethnicity",1.53
same,Azithromycin on F1,"[2]; covariate effect on bio-availability, coadministration of azithromycin",0.65
same,Rifampin on F1,"[2]; covariate effect on bio-availability, coadministration of rifampin",4.91
same,Low fat on F1,"[2]; covariate effect on bio-availability, low-fat meal is the reference category",1
same,Vd,"[2]; female, human, plasma, oral",99 L
same,higher bioavailability with coadministration of rifampin,[2]; in vivo,391%
same,higher clearance with coadministration of rifampin,[2]; in vivo,167%
same,lower bio‐availability with coadministration of azithromycin,[2]; in vivo,35%
same,Dose nonlinearity on F1,"[2]; parameter Fixed, not estimated",−0.178
same,"ALAG, absorption lag time",[2]; population PK estimate,0.04 days
same,"KA, absorption rate",[2]; population PK estimate,3.83 day⁻¹
same,"CL/F, apparent clearance","[2]; population PK estimate, oral, healthy subjects",449 L/day
same,higher bio‐availability with a moderate/high‐fat meal,[2]; relative to a low‐fat meal,47%
same,lower bio‐availability under fasting conditions,[2]; relative to a low‐fat meal,71%
same,B‐cell count recovered to 90% of baseline,B‐lymphocytes; even at the 400 mg dose,≤ 2 months
same,Slope of drug effect,"B‐lymphocytes; linear drug effect on B-lymphocytes, PD model parameter estimate",20.9
same,decrease in B‐lymphocytes,B‐lymphocytes; [6],24% (15–35%)
same,time for B‐lymphocytes to recover to 90% of baseline levels,B‐lymphocytes; [6],48 (21–64) days
same,time for B‐lymphocytes to recover to 90% of baseline levels,"B‐lymphocytes; model simulation, 400 mg single dose",59 (30–66) days
same,recovery of B‐lymphocytes to 90% of baseline levels,"B‐lymphocytes; model simulation, three 200 mg doses every week or every other week",≤ 2 months
same,time for B‐cell count to rise back to baseline,B‐lymphocytes; simulations/observed data,2–3 months
same,toxicology finding,[3],testicular toxicity (germ cell loss)
same,increase of venetoclax exposures by food,[4]; compared with fasting conditions,threefold to fivefold
same,mean terminal elimination half‐life,[4]; healthy subjects,17 h
same,mean terminal elimination half‐life,[4]; subjects with severe hepatic impairment,35 h
same,P‐glycoprotein transporter substrate,P‐glycoprotein,substrate
rituximab,time of reduction in B cells from circulation postinfusion,B cells,1–28 weeks
